Reference: ChEMBL document CHEMBL1833930, “Synthesis and biological activities of triazole derivatives as inhibitors of InhA and antituberculosis agents” (2011)
In brackets after ≈: the same amount, converted by molar mass.

How the values were obtained:
[1] = tested on: Mycobacterium tuberculosis; assay: Antimycobacterial activity against Mycobacterium tuberculosis H37Rv by twofold dilution method; format: functional
In short: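 Single colony inoculated into complete Middlebrook 7H9 and grown at 37 °C to exponential phase (~10⁸ CFU/mL, OD600 0.8–1.0). Diluted to ~10⁷ CFU/mL, then streaked onto plates with two-fold serial compound dilutions. MIC was the lowest concentration inhibiting growth. Three independent repeats.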

[2] = target: T1, Enoyl-[acyl-carrier-protein] reductase [NADH] (Mycobacterium tuberculosis) (UniProt P9WGR1); assay: Inhibition of Mycobacterium tuberculosis InhA expressed in Escherichia coli BL21 using trans-2-dodecenoyl-Coenzyme A as substrate at 50 uM by spectrophotometry
T1 sequence (whole entry): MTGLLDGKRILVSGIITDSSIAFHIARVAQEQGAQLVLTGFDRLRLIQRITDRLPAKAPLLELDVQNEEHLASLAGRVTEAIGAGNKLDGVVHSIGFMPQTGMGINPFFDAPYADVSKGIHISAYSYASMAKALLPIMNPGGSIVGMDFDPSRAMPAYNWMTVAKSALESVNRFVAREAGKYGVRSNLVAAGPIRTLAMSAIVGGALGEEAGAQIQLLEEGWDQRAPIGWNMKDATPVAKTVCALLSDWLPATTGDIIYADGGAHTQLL
In short: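 Recombinant M. tuberculosis InhA was expressed in E. coli with 1 mM IPTG overnight at 20 °C. It was purified on Ni-NTA and desalted into 30 mM PIPES pH 6.8, 150 mM NaCl. Reactions ran in buffer at pH 6.8 with 150 mM NaCl. Controls were run identically without inhibitor.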

| SMILES | MIC [1] | inhibition [2] |
| --- | --- | --- |
| COc1cccc(Cn2cc(C(=O)Cc3ccccc3)nn2)c1 | 81.3 µM (≈ 25 µg/mL) | 10% |
| c1ccc(CCc2cn(CC3CCCCC3)nn2)cc1 | 186 µM (≈ 50 µg/mL) | – |
| O=C(Cc1ccc(Cl)cc1Cl)c1cn(Cc2ccccc2)nn1 | 289 µM (≈ 100 µg/mL) | – |
| c1ccc(Cc2cn(Cc3ccccc3)nn2)cc1 | 201 µM (≈ 50 µg/mL) | – |
| O=C(Cc1ccccc1)c1cn(Cc2ccc([N+](=O)[O-])cc2)nn1 | 310 µM (≈ 100 µg/mL) | – |
| CCCCCCCCn1cc(C(O)Cc2ccc(Cl)cc2Cl)nn1 (racemic) | 67.5 µM (≈ 25 µg/mL) | – |
| CCCCCCCCn1cc(CCc2ccccc2)nn1 | 35 µM (≈ 9.99 µg/mL) | 46% |
| COc1cc(Cn2cc(C(=O)Cc3ccccc3)nn2)cc(OC)c1 | > 296 µM | – |
| COc1cc(Cn2cc(C(=O)Cc3ccc(Cl)cc3Cl)nn2)cc(OC)c1 | 246 µM (≈ 100 µg/mL) | – |
| CCCCCCCCn1cc(C(=O)Cc2ccccc2)nn1 | 83.5 µM (≈ 25 µg/mL) | 25% |
| COc1cccc(Cn2cc(C(=O)Cc3ccc(Cl)cc3Cl)nn2)c1 | 13.3 µM (≈ 5 µg/mL) | – |
| O=C(Cc1ccccc1)c1cn(Cc2ccccc2)nn1 | 361 µM (≈ 100 µg/mL) | 13% |
| CCCCCCCCCn1cc(CCc2ccccc2)nn1 | 16.7 µM (≈ 5 µg/mL) | 58% |
| CCCCCCCCCCCCn1cc(CCc2ccccc2)nn1 | ≤ 5.9 µM | 40% |
| Oc1cc(Cl)ccc1Oc1ccc(Cl)cc1Cl [TRICLOSAN] | 34.5 µM (≈ 9.99 µg/mL) | – |
| Cc1cc(C)cc(Cn2cc(C(=O)Cc3ccccc3)nn2)c1 | > 327 µM | 10% |
| CCCCCCCCn1cc(C(=O)Cc2ccc(Cl)cc2Cl)nn1 | 27.2 µM (≈ 10 µg/mL) | – |
| Cc1cc(C)cc(Cn2cc(C(=O)Cc3ccc(Cl)cc3Cl)nn2)c1 | 267 µM (≈ 100 µg/mL) | – |
| Cc1cc(C)cc(Cn2cc(CCc3ccccc3)nn2)c1 | 34.3 µM (≈ 9.99 µg/mL) | 11% |
| O=C(Cc1ccccc1)c1cn(CC2CCCCC2)nn1 | 88.2 µM (≈ 25 µg/mL) | 12% |
| CCCCCCCCn1cc(C(O)Cc2ccccc2)nn1 (racemic) | 33.2 µM (≈ 10 µg/mL) | – |
| c1ccc(Cn2cc(-c3ccccc3)nn2)cc1 | > 425 µM | – |
| O=C(Cc1ccc(Cl)cc1Cl)c1cn(Cc2ccc([N+](=O)[O-])cc2)nn1 | 256 µM (≈ 100 µg/mL) | – |
| c1ccc(CCc2cn(Cc3ccccc3)nn2)cc1 | 94.9 µM (≈ 25 µg/mL) | 15% |
